According to ChEMBL document CHEMBL1146380, “Synthesis, antimicrobial activity, and QSAR studies of furan-3-carboxamides” (2007):
Converted amounts (≈) assume the structure as drawn. The source made the active and inactive calls. The calls are words filed in the database; no cut-off is given here.

Tests used:
[1] = tested on: Staphylococcus aureus; assay: Antimicrobial activity against Staphylococcus aureus ATCC 25923 by broth microdilution method; format: functional; details: for MBC: read-out: MFC
In short: (§1)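 Bacteria grown overnight on Mueller–Hinton agar. Colonies were suspended in saline to McFarland turbidity (about 10^8 cfu/mL), diluted 1:100 in saline, then 1:20 in Mueller–Hinton broth, giving 5 · 10^4 cfu/mL per well. DMSO-dissolved compound was tested in twofold dilutions from 320 to 1.25 at 35 °C for 24 h. MIC was the lowest concentration with no visible turbidity (M7-A4). Bactericidal concentration was read by subculturing clear wells on Mueller–Hinton agar.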

[2] = tested on: Escherichia coli; assay: Antimicrobial activity against Escherichia coli ATCC 25922 by broth microdilution method; format: functional; in short: as §1
[3] = tested on: Pseudomonas aeruginosa; assay: Antimicrobial activity against Pseudomonas aeruginosa ATCC 27853 by broth microdilution method; format: functional; in short: as §1
[4] = Antimicrobial activity against Salmonella setubal ATCC 19196 by broth microdilution method; format: functional, Salmonella enterica subsp. enterica serovar Setubal; details: Salmonella enterica; in short: as §1
[5] = tested on: Klebsiella pneumoniae; assay: Antimicrobial activity against Klebsiella pneumoniae ATCC 1003 by broth microdilution method; format: functional; in short: as §1
[6] = tested on: Nakaseomyces glabratus; assay: Antimicrobial activity against Candida glabrata […] by broth microdilution method; format: functional
In short: (§2)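 Yeasts grown on potato dextrose agar. Inoculum was standardized by McFarland turbidity as for bacteria, into RPMI 1640 broth (M27-A2). DMSO-dissolved compound was tested in twofold dilutions from 320 to 1.25 at 35 °C for 24 h, in duplicate. MIC was the lowest concentration completely inhibiting visible growth. Fungicidal concentration was read by subculturing 20 µL from clear wells on Sabouraud dextrose agar at 35 °C.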

[7] = tested on: Cryptococcus deneoformans; assay: Antimicrobial activity against Cryptococcus neoformans var.neoformans serotype D ATCC 28952 by broth microdilution method; format: functional
In short: (§3)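 Organism grown on potato dextrose agar, with turbidity-standardized inoculum in RPMI 1640 broth (M27-A2). DMSO-dissolved compound was tested in twofold dilutions from 320 to 1.25 at 35 °C, incubated up to 72 h, in duplicate. MIC was the lowest concentration with no visible growth. Cidal concentration was read by subculturing 20 µL from clear wells on Sabouraud dextrose agar, incubated for the same period.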

[8] = tested on: Candida albicans; assay: Antimicrobial activity against Candida albicans ATCC 44373 by broth microdilution method; format: functional; in short: as §2
[9] = tested on: Saccharomyces cerevisiae; assay: Antimicrobial activity against Saccharomyces cerevisiae ATCC 2601 by broth microdilution method; format: functional; in short: as §3
[10] = tested on: Rhizopus arrhizus; assay: Antimicrobial activity against Rhizopus oryzae isolate by broth microdilution method; format: functional
[11] = tested on: Prototheca zopfii; assay: Antimicrobial activity against Prototheca zopfii by broth microdilution method; format: functional; in short: as §3
[12] = tested on: Aspergillus fumigatus; assay: Antimicrobial activity against Aspergillus fumigatus isolate by broth microdilution method; format: functional
[13] = tested on: Sporothrix schenckii; assay: Antimicrobial activity against Sporothrix schenckii ATCC 1146 by broth microdilution method; format: functional
[14] = tested on: Aspergillus niger; assay: Antimicrobial activity against Aspergillus niger isolate by broth microdilution method; format: functional
[15] = tested on: Aspergillus terreus; assay: Antimicrobial activity against Aspergillus terreus isolate by broth microdilution method; format: functional
[16] = tested on: Candida dubliniensis; assay: Antimicrobial activity against Candida dubliniensis CBS 7987 by broth microdilution method; format: functional; in short: as §2
[17] = tested on: Fusarium solani; assay: Antimicrobial activity against Fusarium solani isolate by broth microdilution method; format: functional
[18] = tested on: Aspergillus flavus; assay: Antimicrobial activity against Aspergillus flavus isolate by broth microdilution method; format: functional
[19] = tested on: Scedosporium boydii; assay: Antimicrobial activity against Pseudallescheria boydii isolate by broth microdilution method; format: functional

Row | Compound | MIC [1] [µg/mL] | MIC [2] [µg/mL] | MIC [3] [µg/mL] | MIC [4] [µg/mL] | MIC [5] [µg/mL] | MBC [1] [µg/mL] | MFC [6] [µg/mL] | MIC [6] [µg/mL] | MFC [7] [µg/mL] | MIC [7] [µg/mL] | MFC [8] [µg/mL] | MIC [8] [µg/mL] | MIC [9] [µg/mL] | MIC [10] [µg/mL] | MIC [11] [µg/mL] | MIC [12] [µg/mL] | MIC [13] [µg/mL] | MIC [14] [µg/mL] | MIC [16] [µg/mL] | MIC [17] | also measured
1 | C[C@@H](O)[C@H]1C(=O)N2C(C(=O)O)=C(SCCNC=N)C[C@H]12 [IMIPENEM ANHYDROUS] | 0.06 (≈ 0.2 µM) | 0.06 (≈ 0.2 µM) | 2 (≈ 6.68 µM) | < 4 | < 4 |  |  |  |  |  |  |  |  |  |  |  |  |  |  |  | 
2 | CN(C)c1ccc(CNC(=O)c2ccoc2)cc1 | 80 (≈ 327 µM) | 160 (≈ 655 µM) | 160 (≈ 655 µM) | 320 (≈ 1310 µM) | 160 (≈ 655 µM) | 80 (≈ 327 µM) | 160 (≈ 655 µM) | 80 (≈ 327 µM) | 320 (≈ 1310 µM) | 160 (≈ 655 µM) | 160 (≈ 655 µM) | 80 (≈ 327 µM) | 160 (≈ 655 µM) | 320 (≈ 1310 µM) | 320 (≈ 1310 µM) | 320 (≈ 1310 µM) | 320 (≈ 1310 µM) | 320 (≈ 1310 µM) | 80 (≈ 327 µM) | inactive | Activity [9]: inactive; Activity [10]: inactive; Activity [2]: inactive; Activity [11]: inactive; MBC [3]: 160 µg/mL (≈ 655 µM); Activity [12]: inactive; Activity [13]: inactive; Activity [14]: inactive; Activity [15]: inactive; MFC [16]: 160 µg/mL (≈ 655 µM); MBC [4]: 320 µg/mL (≈ 1310 µM); Activity [18]: inactive; MIC [18]: 320 µg/mL (≈ 1310 µM); MBC ([5]; read-out: MFC): 160 µg/mL (≈ 655 µM); MFC [19]: 320 µg/mL (≈ 1310 µM); MIC [19]: 40 µg/mL (≈ 164 µM)
3 | C[C@@H]1[C@H](O)[C@@H](C)/C=C/C=C/C=C/C=C/C=C/C=C/C=C/[C@H](O[C@@H]2O[C@H](C)[C@@H](O)[C@H](N)[C@@H]2O)C[C@@H]2O[C@](O)(C[C@@H](O)C[C@@H](O)[C@H](O)CC[C@@H](O)C[C@@H](O)CC(=O)O[C@H]1C)C[C@H](O)[C@H]2C(=O)O [AMPHOTERICIN B] |  |  |  |  |  |  |  |  |  |  |  |  |  | 1 (≈ 1.08 µM) | 0.5 (≈ 0.541 µM) | 1 (≈ 1.08 µM) | 0.5 (≈ 0.541 µM) | 1 (≈ 1.08 µM) |  | 1 µg/mL (≈ 1.08 µM) | MIC [15]: 2 µg/mL (≈ 2.16 µM); MIC [18]: 1 µg/mL (≈ 1.08 µM); MIC [19]: 4 µg/mL (≈ 4.33 µM)
4 | OC(Cn1cncn1)(Cn1cncn1)c1ccc(F)cc1F [FLUCONAZOLE] |  |  |  |  |  |  |  | 8 (≈ 26.1 µM) |  | 2 (≈ 6.53 µM) |  | 4 (≈ 13.1 µM) | 1 (≈ 3.27 µM) |  |  |  |  |  | 2 (≈ 6.53 µM) |  | 
5 | O=C(Nn1cnnc1)c1ccoc1 | 320 (≈ 1800 µM) | 160 (≈ 898 µM) | 40 (≈ 225 µM) | 160 (≈ 898 µM) | 320 (≈ 1800 µM) | 320 (≈ 1800 µM) | 80 (≈ 449 µM) | 40 (≈ 225 µM) | 40 (≈ 225 µM) | 10 (≈ 56.1 µM) | 40 (≈ 225 µM) | 40 (≈ 225 µM) | 80 (≈ 449 µM) | 320 (≈ 1800 µM) | 80 (≈ 449 µM) | 320 (≈ 1800 µM) | 320 (≈ 1800 µM) | 320 (≈ 1800 µM) | 40 (≈ 225 µM) | 320 µg/mL (≈ 1800 µM) | MFC [9]: 160 µg/mL (≈ 898 µM); Activity [10]: inactive; MBC [2]: 320 µg/mL (≈ 1800 µM); MFC [11]: 320 µg/mL (≈ 1800 µM); MBC [3]: 160 µg/mL (≈ 898 µM); MFC [12]: 320 µg/mL (≈ 1800 µM); Activity [13]: inactive; MFC [15]: 320 µg/mL (≈ 1800 µM); MIC [15]: 320 µg/mL (≈ 1800 µM); MFC [16]: 40 µg/mL (≈ 225 µM); Activity [17]: inactive; MBC [4]: 320 µg/mL (≈ 1800 µM); Activity [18]: inactive; Activity [5]: inactive; Activity [19]: inactive
